Assay outcomes from PubChem.
An excerpt weighted towards active compounds, which were near 4.5% of everything screened.
PERK inh – block of dimerizer-induced PERK translation repression, primary screen, PERK inhibitor project, CHO PERK-DD cells, SEAP luminescence, HTS; Eukaryotic translation initiation factor 2-alpha kinase 3 (Homo sapiens), Q9NZJ5; CHO PERK-DD fusion, SEAP luminescence translation reporter; inhibition, % at 5.6 µM; 0.17% of 220,000 active; AID 1416, 2008;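 active means inhibition above the mean inhibition of all tested compounds plus 3 SD, set separately per screening campaign, cut at about 2.9% in these data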;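 further: PERK kinase domain activated by AP20187 dimerizer at 100 nM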
Mdm2 ligase inh – MDM2-luciferase reporter signal enhancers, primary screen, MDM2 E3 ligase inhibitor project, cell-based, luminescence, 1536-well. cell-based MDM2 ubiquitination luciferase reporter, 2 h; 0 = plate control, 100 = twice control, blank-subtracted. signal enhancement, % at 5 µM. AID 1230, 2008. 0.11% of 210,000 active;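 active means signal enhancement of 30% or more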;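 further: luminescence tracks abundance of the self-degrading MDM2-luciferase fusion protein; higher signal means inhibition of MDM2 E3 ligase activity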
Target sequence (Q00987 whole entry, looked up, the tested form may be a part): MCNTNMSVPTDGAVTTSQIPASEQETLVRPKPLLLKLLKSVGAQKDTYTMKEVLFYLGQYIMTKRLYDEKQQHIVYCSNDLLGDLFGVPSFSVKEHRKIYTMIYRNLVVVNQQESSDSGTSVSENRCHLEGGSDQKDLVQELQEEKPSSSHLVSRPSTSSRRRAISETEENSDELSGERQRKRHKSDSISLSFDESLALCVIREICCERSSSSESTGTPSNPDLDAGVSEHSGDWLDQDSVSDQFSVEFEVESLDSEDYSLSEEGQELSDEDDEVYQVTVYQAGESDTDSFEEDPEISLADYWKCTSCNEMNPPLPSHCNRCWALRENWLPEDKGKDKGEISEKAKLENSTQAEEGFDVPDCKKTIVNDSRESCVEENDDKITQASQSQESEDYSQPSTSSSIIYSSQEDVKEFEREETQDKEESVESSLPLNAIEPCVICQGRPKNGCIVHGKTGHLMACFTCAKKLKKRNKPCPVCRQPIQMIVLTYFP
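Test system: mammalian cells stably expressing self-ubiquitinating, self-degrading MDM2 E3–luciferase fusion; Amount: 2000 cells in each well; Medium: DMEM; Schedule: 4 h settle plus 2 h compound, 37 °C; Technique: SteadyLite luciferase luminescence after 15 min room-temperature reagent incubation; Benchmarks: plate control and blank wells.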
AHR act – AHR activators, primary screen, cell-based, luminescence, luciferase reporter, human; Aryl hydrocarbon receptor (Homo sapiens), P35869; AHR-responsive luciferase reporter cells; activation, % at 5 µM; 2.5% of 320,000 active; in the data active means activation above about 47%
STAT1 act – STAT1 signaling activators, primary screen, cell-based, HTS, luciferase reporter; NIH 3T3 STAT1-luciferase reporter, IFN-gamma, luminescence; 100% = IFN-gamma alone, no compound; activation (% of control), % at 5.5 µM; 2.6% of 200,000 active; AID 932, 2007;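 active means activation above the screen-wide mean activation plus 3 SD, cut at about 130% in these data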
NF-kB neuron act – activators of NF-kB expression in neurons, primary screen, cell-based, HTS. 1.6% of 190,000 active. fold change at 12.5 µM. human neuronal cells, NF-kB reporter expression; active compounds read high; in the data active means fold change above about 3.3
APP 5'UTR act – activators of APP 5'UTR luciferase reporter, primary screen, SH-SY5Y cells | 1% of 190,000 active | activation, % at 2 µM | SH-SY5Y APP 5'UTR luciferase reporter, luminescence; zero percent = DMSO vehicle wells | AID 1276, 2008;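 active means activation above a set limit, based on mean plus 3 SD of controls, cut at about 140% in these data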
Numbers stand for hits; - = inactive; . = no result shown.

SMILES	PERK inh	Mdm2 ligase inh	AHR act	STAT1 act	NF-kB neuron act	APP 5'UTR act
CN1CCCN(Cc2ccccc2Br)CC1	.	.	-	.	.	.
CC(C)Cc1nc(SCC(=O)N2CCCCC2)c2c(=O)n(C)c(=O)n(C)c2n1	.	.	-	.	.	.
CC(=O)Nc1ccc(/C(C)=N/NC(=O)c2ccc(CN3CCOCC3)cc2)cc1	-	-	-	-	-	-
Fc1ccc(-c2nnc(-c3ccc(Cl)cc3)o2)cc1	-	-	-	135.0	4.2	-
CCc1c(C)nc(SCC(N)=O)c(C#N)c1C	-	-	-	-	-	.
OCC1CCCN(C(=S)Nc2ccc(Oc3ccccc3)cc2)C1 (stereo not drawn)	-	-	-	147	-	-
Cc1cc[n+](-c2nc([O-])n(-c3ccccc3)c2C=O)cc1	-	.	.	-	.	-
Cc1cc(NC(=O)CCC(=O)N(c2ccccc2)C(C(=O)NC2CCCC2)c2ccccc2F)no1 (stereo not drawn)	.	.	-	.	.	.
COCCn1c(-c2ccc(OC)cc2)nc2ccccc21	-	-	-	-	-	-
N/C(=N\OC(=O)c1ccc2c(c1)OCO2)c1cccnc1	-	-	67	-	3.5	-
O=C(Nc1ccc2c(c1)OCO2)C(c1ccccc1)N1CCCCC1 (stereo not drawn)	.	-	60	.	-	-
CC1CCCN(C(=O)CSc2nnc3ccccn23)C1 (stereo not drawn)	.	.	-	.	.	.
Fc1ccc(Nc2ccc(-c3ccc(F)cc3)nn2)cc1	-	-	-	139.3	-	-
CC(O)c1nc2cc([N+](=O)[O-])ccc2n1Cc1ccccc1 (stereo not drawn)	.	.	-	.	.	.
CCC(C)NC(=S)NNC(=O)c1ccc(C(C)(C)C)cc1 (stereo not drawn)	-	-	-	-	-	.
O=C(Nc1ccccc1C(=O)N1CCCCC1)c1ccc(Cl)cc1Cl	.	.	-	.	.	.
CN1CCN(c2ccccc2NC(=O)c2cc(Br)ccc2Cl)CC1	-	-	55.1	-	-	-
O=C1c2cccc3c([N+](=O)[O-])ccc(c23)C(=O)N1O	.	.	-	.	.	.
Cc1cc2nc(C3CCN(Cc4nnnn4Cc4ccccc4)CC3)[nH]c2cc1C	-	-	54	-	-	-
CCc1ccc2[nH]c(C(=O)Nc3ccc(F)cc3Br)cc2c1	.	.	49	.	.	.
O=C(N/N=C/c1cn(-c2ccccc2)nc1-c1cc2ccccc2o1)c1cccnc1	-	-	51.4	-	-	147.8
O=C(Nc1ccccc1)N1CCc2ccccc21	-	-	-	146.0	6.54	-
CCOc1cc(C(=O)NC)cc(Br)c1OC	-	-	-	-	-	-
O=C(Nc1nc2ccccc2[nH]1)c1ccccc1F	-	-	-	-	-	-
CN1CCN(c2ccccc2NC(=O)c2ccc(-c3ccc(Br)cc3)o2)CC1	.	.	-	.	.	.
SMILES	PERK inh	Mdm2 ligase inh	AHR act	STAT1 act	NF-kB neuron act	APP 5'UTR act
CCN1CCC2(CC1)Oc1c(OC)cccc1C1CC(c3cccnc3)=NN12 (stereo not drawn)	-	-	-	.	.	.
Clc1ccc(Nc2nc3cccnc3s2)cc1	-	-	53	148	-	152
Nc1nc(-c2ccccc2)c(N=Nc2cccc3ccccc23)s1	-	-	70.1	-	-	-
O=C(CSCc1ccccc1Cl)Nc1ccc2c(c1)OCCO2	-	-	-	-	-	137.3
CCOc1ccc2nc(NCCNC(=S)NCCCN(C)C)c(C#N)cc2c1	3.0	-	-	-	-	-
CC(C)C12CN3CC(C(C)C)(CN(C1)C3c1ccc([N+](=O)[O-])o1)C2=O (stereo not drawn)	-	-	-	.	.	.
COC(=O)c1ccc(COn2nnc3ccccc32)cc1	-	-	-	-	5.41	199.9
Cc1ccc(NC(=O)c2cc(=O)c3ccccc3o2)cc1	-	-	54.8	-	-	-
c1ccc(SCc2nc(-c3cccnc3)no2)cc1	-	-	-	132.6	-	-
CC(=O)Nc1nc(C2COc3ccccc3O2)cs1 (stereo not drawn)	-	-	-	145	5	168
O=C(CCNC(=O)C1CCN(S(=O)(=O)c2ccccc2)CC1)NCc1ccc(Cl)cc1Cl	.	.	-	.	.	.
Cc1ccc(-c2csc3nc(C)n(N)c(=O)c23)o1	-	-	55.0	-	-	-
NCC(c1ccc(Cl)cc1Cl)c1c[nH]c2ccccc12 (stereo not drawn)	.	.	65.2	.	.	.
Cc1ccc2nc(-c3ccc(SCC(=O)Nc4ccc5c(c4)OCCO5)nc3)[nH]c2c1	-	-	-	-	-	-
COc1cccc2c1C(CO)N1C(C#N)C3CC(C(=O)O)C(C1C2)N3C (stereo not drawn)	3.7	-	-	.	.	.
Cc1cccnc1NC(=O)Nc1ccccc1	-	.	-	.	.	.
COc1cccc(-c2cc(C(F)(F)F)c3c(N)c(C#N)sc3n2)c1	-	-	55.4	-	-	-
CCCCCn1cnc2c(sc3nc4c(cc32)CSC(C)(C)C4)c1=O	-	-	-	137.7	-	-
CCCOc1c(Br)cc(C(=O)NCC)cc1OC	-	-	79	-	-	-
CN(CC(=O)NCC(c1ccco1)N1CCCCC1)S(=O)(=O)c1ccc(Cl)cc1 (stereo not drawn)	.	.	-	.	.	.
CC1CCN(C(=O)CCc2nnc(-c3ccccc3)o2)CC1	-	-	-	135	-	-
Cc1ccc(C(=O)/C=C/c2cn(CC(O)CN3CCOCC3)c3ccccc23)cc1 (stereo not drawn)	-	-	-	-	-	-
COc1cccc(OC)c1C(=O)Nc1ccc(N2CCCC2)cc1	.	.	50	.	.	.
Cc1noc(C)c1C(=O)Nc1ccc(-c2nnc3n2CCCCC3)cc1	.	.	-	.	.	.
COc1ccc2oc(C(=O)c3ccccc3)c(NC(=O)CN3CCN(C)CC3)c2c1	-	-	-	-	-	-
SMILES	PERK inh	Mdm2 ligase inh	AHR act	STAT1 act	NF-kB neuron act	APP 5'UTR act
Cc1ccc2c(c1)c1cccc3c1n2CCN3CCC(N)=O	-	-	-	143	-	-
Nc1ccccc1C(=O)N1CCCC1	3.1	-	-	-	-	-
CC1CN/C(=C\C(=O)c2ccccc2)C(=O)N1 (stereo not drawn)	-	-	-	138.0	-	-
O=C(Nc1ccc2c(c1)C(=O)NC2=O)c1cccc(C(F)(F)F)c1	.	.	53	.	.	.
CC(=O)c1sc(NC(=O)c2ccc(F)cc2)nc1-c1ccccc1	-	-	-	-	-	-
CCN(CC)c1ccc(NC(=O)c2[nH]c(C)c(C(C)=O)c2C)c(C)c1	-	-	-	-	-	-
CC(=O)Oc1ccc2c(=O)c(-c3ccccc3)coc2c1	-	-	-	131	-	-
O=C(Nc1ccccc1)Nc1sccc1-c1nc2ccccc2s1	-	-	71.9	.	.	.
O/N=C/c1cn(-c2ccccc2)nc1-c1cccnc1	-	-	51.2	-	-	-
S=C(c1ccc(-c2ccccc2Cl)o1)N1CCCCC1	-	-	-	141	-	-
CCN1CCCC1CNC(=O)c1cc(S(=O)(=O)N(C)C)ccc1Cl (stereo not drawn)	.	.	-	.	.	.
